Data from ChEMBL document CHEMBL1141626, “Thiosemicarbazones active against Clostridium difficile” (2008).
Converted amounts (≈) assume the structure as drawn.

What was measured:
Format in all cases: functional
Clostridioides difficile [1] = test: Antimicrobial activity against Clostridium difficile Z161 after 48 hrs
Method in brief: (§1)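 Anaerobes incubated in an anaerobic cabinet for broth MIC determination. Drug-free incubations of the same organisms served as controls. Value is the minimum inhibitory concentration.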

Clostridioides difficile [2] = test: Antimicrobial activity against Clostridium difficile Z168 after 48 hrs; method in brief: as §1
Clostridioides difficile [3] = test: Antimicrobial activity against Clostridium difficile Z176 after 48 hrs; method in brief: as §1
Clostridioides difficile [4] = test: Antimicrobial activity against Clostridium difficile Z159 after 48 hrs; method in brief: as §1
[5] = system: Staphylococcus epidermidis; test: Antimicrobial activity against Staphylococcus epidermidis RP62A after 24 hrs
Method in brief: (§2)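 MIC by dilution in nutrient broth. Anaerobic organisms were incubated in an anaerobic cabinet. Controls were the same organisms incubated without test compound.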

Clostridioides difficile [6] = test: Antimicrobial activity against Clostridium difficile Z387 after 48 hrs; method in brief: as §1
Cutibacterium acnes [7] = test: Antimicrobial activity against Propionibacterium acnes B5 after 48 hrs; method in brief: as §1
Clostridioides difficile [8] = test: Antimicrobial activity against Clostridium difficile Z160 after 48 hrs; method in brief: as §1
Candida albicans [9] = test: Antimicrobial activity against Candida albicans 1011377
[10] = system: Staphylococcus epidermidis; test: Antimicrobial activity against Staphylococcus epidermidis 3 after 24 hrs; method in brief: as §2
Clostridioides difficile [11] = test: Antimicrobial activity against Clostridium difficile Z172 after 48 hrs; method in brief: as §1
Staphylococcus aureus [12] = test: Antimicrobial activity against methicillin-resistant Staphylococcus aureus A1 after 24 hrs; method in brief: as §2
[13] = system: Staphylococcus epidermidis; test: Antimicrobial activity against Staphylococcus epidermidis NCTC 11047 after 24 hrs; conditions: NCTC 11047, 24 h; method in brief: as §2
Staphylococcus aureus [14] = test: Antimicrobial activity against methicillin-resistant Staphylococcus aureus E1 after 24 hrs; method in brief: as §2
Clostridioides difficile [15] = test: Antimicrobial activity against Clostridium difficile Z66 after 48 hrs; method in brief: as §1
Clostridioides difficile [16] = test: Antimicrobial activity against Clostridium difficile Z171 after 48 hrs; method in brief: as §1
Staphylococcus aureus [17] = test: Antimicrobial activity against methicillin-resistant Staphylococcus aureus C3 after 24 hrs; method in brief: as §2
Clostridioides difficile [18] = test: Antimicrobial activity against Clostridium difficile Z1578 after 48 hrs; method in brief: as §1
Acinetobacter sp. [19] = test: Antimicrobial activity against Acinetobacter sp.5
Clostridioides difficile [20] = test: Antimicrobial activity against Clostridium difficile Z169 after 48 hrs; method in brief: as §1
Clostridioides difficile [21] = test: Antimicrobial activity against Clostridium difficile Z1577 after 48 hrs; method in brief: as §1
Acinetobacter sp. [22] = test: Antimicrobial activity against Acinetobacter sp.2
Clostridioides difficile [23] = test: Antimicrobial activity against Clostridium difficile Z163 after 48 hrs; method in brief: as §1
Clostridioides difficile [24] = test: Antimicrobial activity against Clostridium difficile Z179 after 48 hrs; method in brief: as §1
Cutibacterium acnes [25] = test: Antimicrobial activity against Propionibacterium acnes B3 after 24 hrs
Clostridioides difficile [26] = test: Antimicrobial activity against Clostridium difficile Z167 after 48 hrs; method in brief: as §1
Clostridioides difficile [27] = test: Antimicrobial activity against Clostridium difficile Z1580 after 48 hrs; method in brief: as §1
Staphylococcus aureus [28] = test: Antimicrobial activity against methicillin-resistant Staphylococcus aureus C1 after 24 hrs; method in brief: as §2
Staphylococcus aureus [29] = test: Antimicrobial activity against methicillin-sensitive Staphylococcus aureus A2 after 24 hrs; method in brief: as §2
[30] = system: Staphylococcus epidermidis; test: Antimicrobial activity against Staphylococcus epidermidis 8A after 24 hrs; method in brief: as §2
Clostridioides difficile [31] = test: Antimicrobial activity against Clostridium difficile Z170 after 48 hrs; method in brief: as §1
Staphylococcus aureus [32] = test: Antimicrobial activity against Staphylococcus aureus V1 after 24 hrs; method in brief: as §2
Candida albicans [33] = test: Antimicrobial activity against Candida albicans 1015391
Cutibacterium acnes [34] = test: Antimicrobial activity against Propionibacterium acnes C1 after 24 hrs; method in brief: as §2
Staphylococcus aureus [35] = test: Antimicrobial activity against Staphylococcus aureus ATCC 6538 after 24 hrs; conditions: ATCC 6538, 24 h; method in brief: as §2
Clostridioides difficile [36] = test: Antimicrobial activity against Clostridium difficile Z150 after 48 hrs; method in brief: as §1
Staphylococcus aureus [37] = test: Antimicrobial activity against Staphylococcus aureus K1 after 24 hrs; method in brief: as §2
Acinetobacter sp. [38] = test: Antimicrobial activity against Acinetobacter sp.1
Clostridioides difficile [39] = test: Antimicrobial activity against Clostridium difficile Z166 after 48 hrs; method in brief: as §1

CCNC(=S)N/N=C/C=C/c1ccc([N+](=O)[O-])o1
MIC (Clostridioides difficile [1]): 0.5 µg/mL (≈ 1.86 µM)
MIC (Clostridioides difficile [2]): 2 µg/mL (≈ 7.45 µM)
MIC (Clostridioides difficile [3]): 2 µg/mL (≈ 7.45 µM)
MIC (Clostridioides difficile [4]): 8 µg/mL (≈ 29.8 µM)
MIC [5]: 4 µg/mL (≈ 14.9 µM)
MIC (Clostridioides difficile [6]): 16 µg/mL (≈ 59.6 µM)
MIC (Cutibacterium acnes [7]): 8 µg/mL (≈ 29.8 µM)
MIC (Clostridioides difficile [8]): 8 µg/mL (≈ 29.8 µM)
MIC (Candida albicans [9]): 128 µg/mL (≈ 477 µM)
MIC [10]: 2 µg/mL (≈ 7.45 µM)
MIC (Clostridioides difficile [11]): 4 µg/mL (≈ 14.9 µM)
MIC (Staphylococcus aureus [12]): 2 µg/mL (≈ 7.45 µM)
MIC [13]: 4 µg/mL (≈ 14.9 µM)
MIC (Staphylococcus aureus [14]): 4 µg/mL (≈ 14.9 µM)
MIC (Clostridioides difficile [15]): 4 µg/mL (≈ 14.9 µM)
MIC (Clostridioides difficile [16]): 2 µg/mL (≈ 7.45 µM)
MIC (Staphylococcus aureus [17]): 4 µg/mL (≈ 14.9 µM)
MIC (Clostridioides difficile [18]): 1 µg/mL (≈ 3.73 µM)
MIC (Acinetobacter sp. [19]): 128 µg/mL (≈ 477 µM)
MIC (Clostridioides difficile [20]): 2 µg/mL (≈ 7.45 µM)
MIC (Clostridioides difficile [21]): 0.5 µg/mL (≈ 1.86 µM)
MIC (Acinetobacter sp. [22]): 128 µg/mL (≈ 477 µM)
MIC (Clostridioides difficile [23]): 2 µg/mL (≈ 7.45 µM)
MIC (Clostridioides difficile [24]): 2 µg/mL (≈ 7.45 µM)
MIC (Cutibacterium acnes [25]): 8 µg/mL (≈ 29.8 µM)
MIC (Clostridioides difficile [26]): 2 µg/mL (≈ 7.45 µM)
MIC (Clostridioides difficile [27]): 1 µg/mL (≈ 3.73 µM)
MIC (Staphylococcus aureus [28]): 2 µg/mL (≈ 7.45 µM)
MIC (Staphylococcus aureus [29]): 4 µg/mL (≈ 14.9 µM)
MIC [30]: 2 µg/mL (≈ 7.45 µM)
MIC (Clostridioides difficile [31]): 2 µg/mL (≈ 7.45 µM)
MIC (Staphylococcus aureus [32]): 2 µg/mL (≈ 7.45 µM)
MIC (Candida albicans [33]): 128 µg/mL (≈ 477 µM)
MIC (Cutibacterium acnes [34]): 8 µg/mL (≈ 29.8 µM)
MIC (Staphylococcus aureus [35]): 4 µg/mL (≈ 14.9 µM)
MIC (Clostridioides difficile [36]): 4 µg/mL (≈ 14.9 µM)
MIC (Staphylococcus aureus [37]): 4 µg/mL (≈ 14.9 µM)
MIC (Acinetobacter sp. [38]): 128 µg/mL (≈ 477 µM)
MIC (Clostridioides difficile [39]): 2 µg/mL (≈ 7.45 µM)
